Common to all, as to format: functional
One experiment relates to Aspergillus fumigatus. Put plainly: Antifungal activity against Aspergillus fumigatus was determined in vitro. Put shortly:
(§1)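 Broth microdilution in Sabouraud's glucose broth; MIC read as the fungistatic end point. Final inocula were 1 × 10^5 cells/mL for the yeast and 1 × 10^5 conidia/mL for the mould and the dermatophyte.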

For experiment [1], the system named is Candida albicans. Put plainly: (§2) Antifungal activity against Candida albicans was determined in vitro. Put shortly: as §1
A further experiment deals with Trichophyton benhamiae. Put plainly: Antifungal activity against Trichophyton asteroides was determined in vitro. Put shortly:
as §1

In experiment [2] the test system is Candida albicans. Described as §2. Put shortly:
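MIC by broth microdilution in microtiter plates. Final inoculum 1 × 10^5 yeast cells per mL of Sabouraud's glucose broth. Fungistatic activity was assessed.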
This is another data set of the same source.

In brackets after ≈: the same amount, converted by molar mass.

Data on 37 molecules can be found in ChEMBL document CHEMBL1123819, “Synthesis and antifungal activity of a series of novel 1,2-disubstituted propenones” (1987).

Consider `C=C(C(=O)c1ccc(Cl)cc1)n1cnccc1=O`, for which the results for the minimum inhibitory concentration (MIC) against Aspergillus fumigatus, in the experiment with Candida albicans [1] and against Trichophyton benhamiae were 3.1 µg/mL (≈ 11.9 µM), 0.4 µg/mL (≈ 1.53 µM) and 1.6 µg/mL (≈ 6.14 µM), respectively.
Taken in the same sequence, the figures for `C=C(C(=O)c1ccc(Cl)cc1)n1ccccc1=O` were 2.5 µg/mL (≈ 9.63 µM), 1.6 µg/mL (≈ 6.16 µM) and 0.8 µg/mL (≈ 3.08 µM).
For `C=C(Cn1ccccc1=O)C(=O)c1ccsc1` the same measures were 50 µg/mL (≈ 204 µM), 50 µg/mL (≈ 204 µM) and 6.3 µg/mL (≈ 25.7 µM).
For `C=C(Cn1ccccc1=O)C(=O)c1ccc(Cl)cc1` the same measures were 25 µg/mL (≈ 91.3 µM), 1.6 µg/mL (≈ 5.85 µM) and 0.8 µg/mL (≈ 2.92 µM).
For `Clc1ccccc1C(c1ccccc1)(c1ccccc1)n1ccnc1` [CLOTRIMAZOLE], the MIC (in general, the lowest concentration found to suppress growth) in the experiment on Aspergillus fumigatus came to 1.6 µg/mL (≈ 4.64 µM); with Candida albicans [1], 1.6 µg/mL (≈ 4.64 µM); against Trichophyton benhamiae, 0.1 µg/mL (≈ 0.29 µM).
`C=C(C(=O)c1ccc(F)cc1)n1cncn1`: the MIC stood at 6.3 µg/mL (≈ 29 µM) in the experiment on Aspergillus fumigatus, 0.4 µg/mL (≈ 1.84 µM) against Candida albicans [1] and 0.8 µg/mL (≈ 3.68 µM) in the experiment on Trichophyton benhamiae.
Taken in the same sequence, the figures for `C=C(Cn1c(=O)ccc2ccccc21)C(=O)c1ccc(Cl)cc1` were 100 µg/mL (≈ 309 µM), 25 µg/mL (≈ 77.2 µM) and 3.1 µg/mL (≈ 9.57 µM).
As for `C=C(C(=O)c1cccs1)c1ccccc1`, the minimal inhibitory concentration (MIC) against Aspergillus fumigatus came to 1.6 µg/mL (≈ 7.47 µM); in the experiment with Candida albicans [1], 1.6 µg/mL (≈ 7.47 µM); in the experiment with Trichophyton benhamiae, 0.2 µg/mL (≈ 0.933 µM).
Turning to `C=C(c1ccccc1OCc1cccc(Cl)c1)n1ccnc1` [CROCONAZOLE], the values for the minimal inhibitory concentration (MIC) with Aspergillus fumigatus, in the experiment with Candida albicans [2] and against Trichophyton benhamiae were 3.1 µg/mL (≈ 9.97 µM), 3.1 µg/mL (≈ 9.97 µM) and 0.1 µg/mL (≈ 0.322 µM), respectively.
Consider `C=C(C(=O)c1ccc(-c2ccccc2)cc1)n1cncn1`, for which the results for the minimum inhibitory concentration (MIC) against Aspergillus fumigatus, in the experiment on Candida albicans [1] and in the experiment with Trichophyton benhamiae were 3.1 µg/mL (≈ 11.3 µM), 0.4 µg/mL (≈ 1.45 µM) and 0.2 µg/mL (≈ 0.726 µM), respectively.
Consider `C=C(C(=O)c1cccs1)c1ccc(Cl)cc1`, for which the figures for the MIC in the experiment on Aspergillus fumigatus, against Candida albicans [1] and against Trichophyton benhamiae were 3.1 µg/mL (≈ 12.5 µM), 3.1 µg/mL (≈ 12.5 µM) and 0.1 µg/mL (≈ 0.402 µM), respectively.
Take `C=C(C(=O)c1ccc(Cl)cc1)n1cnc2ccccc2c1=O`: the figures for the minimal inhibitory concentration (MIC) in the experiment with Aspergillus fumigatus, against Candida albicans [1] and against Trichophyton benhamiae were 0.4 µg/mL (≈ 1.29 µM), 0.1 µg/mL (≈ 0.322 µM) and 0.1 µg/mL (≈ 0.322 µM), respectively.
`C=C(C(=O)c1ccc(Cl)cc1Cl)c1ccc(Cl)cc1Cl`: the MIC against Aspergillus fumigatus was above 100 µg/mL; in the experiment with Candida albicans [1] it was 6.3 µg/mL (≈ 18.2 µM); in the experiment on Trichophyton benhamiae it was 0.4 µg/mL (≈ 1.16 µM).
For `C=C(Cn1cncn1)C(=O)c1ccc(OC)cc1` the same measures were above 100 µg/mL, 12.5 µg/mL (≈ 51.4 µM) and 6.3 µg/mL (≈ 25.9 µM).
In the case of `C=C(Cn1cncn1)C(=O)c1ccc(Cl)cc1`, the minimal inhibitory concentration (MIC) is 12.5 µg/mL (≈ 50.5 µM) in the experiment with Aspergillus fumigatus, 0.4 µg/mL (≈ 1.61 µM) with Candida albicans [1] and 1.6 µg/mL (≈ 6.46 µM) against Trichophyton benhamiae.
In the case of `C=C(C(=O)c1ccco1)n1cncn1`, the MIC was 6.3 µg/mL (≈ 33.3 µM) in the experiment on Aspergillus fumigatus, 0.8 µg/mL (≈ 4.23 µM) against Candida albicans [1] and 3.1 µg/mL (≈ 16.4 µM) against Trichophyton benhamiae.
For the molecule `C=C(Cn1cnc2ccccc2c1=O)C(=O)c1ccc(Cl)cc1`, the minimal inhibitory concentration (MIC) with Aspergillus fumigatus came to 6.3 µg/mL (≈ 19.4 µM); against Candida albicans [1], 3.1 µg/mL (≈ 9.55 µM); against Trichophyton benhamiae, 3.1 µg/mL (≈ 9.55 µM).
For the molecule `O=C(c1ccc(Cl)cc1)C(CO)n1cnc2ccccc2c1=O` (stereo unspecified), the minimum inhibitory concentration (MIC) stood at 6.3 µg/mL (≈ 19.2 µM) with Aspergillus fumigatus, 0.8 µg/mL (≈ 2.43 µM) against Candida albicans [1] and 0.8 µg/mL (≈ 2.43 µM) against Trichophyton benhamiae.
As for `Clc1ccc(COC(Cn2ccnc2)c2ccc(Cl)cc2Cl)c(Cl)c1` (stereo unspecified) [MICONAZOLE], the MIC in the experiment with Aspergillus fumigatus amounted to 6.3 µg/mL (≈ 15.1 µM); with Candida albicans [1], 3.1 µg/mL (≈ 7.45 µM); against Trichophyton benhamiae it was 0.1 µg/mL (≈ 0.24 µM).
`C=C(C(=O)c1ccc(-c2ccccc2)cc1)n1ccccc1=O`: the figures for the minimum inhibitory concentration (MIC) against Aspergillus fumigatus, with Candida albicans [1] and in the experiment with Trichophyton benhamiae were 12.5 µg/mL (≈ 41.5 µM), 0.8 µg/mL (≈ 2.65 µM) and 0.4 µg/mL (≈ 1.33 µM), respectively.
For `C=C(C(=O)c1ccc(Cl)cc1)n1cc(Cl)ccc1=O` the same measures were 3.1 µg/mL (≈ 10.5 µM), 0.8 µg/mL (≈ 2.72 µM) and 0.8 µg/mL (≈ 2.72 µM).
For `C=C(C(=O)c1cccs1)n1cncn1` the same measures were 6.3 µg/mL (≈ 30.7 µM), 0.4 µg/mL (≈ 1.95 µM) and 1.6 µg/mL (≈ 7.8 µM).
Taken in the same sequence, the figures for `CC(C(=O)c1ccc(Cl)cc1)n1ccccc1=O` (stereo unspecified) were above 100 µg/mL, above 100 µg/mL and above 100 µg/mL.
On to `C=C(C(=O)c1ccc(OC)cc1)n1cnc2ccccc2c1=O`, for which the minimal inhibitory concentration (MIC) came out at 6.3 µg/mL (≈ 20.6 µM) against Aspergillus fumigatus, 1.6 µg/mL (≈ 5.22 µM) in the experiment with Candida albicans [1] and 0.4 µg/mL (≈ 1.31 µM) in the experiment with Trichophyton benhamiae.
For `C=C(C(=O)c1ccc(Cl)cc1)N1C(=O)C=NC(=O)C1C` (stereo unspecified) the same measures were 6.3 µg/mL (≈ 21.7 µM), 6.3 µg/mL (≈ 21.7 µM) and 3.1 µg/mL (≈ 10.7 µM).
For `C=C(C(=O)c1ccc(C)cc1)n1cncn1` the same measures were 6.3 µg/mL (≈ 29.5 µM), 0.2 µg/mL (≈ 0.938 µM) and 0.8 µg/mL (≈ 3.75 µM).
For `C=C(C(=O)c1ccccc1OC)n1ccccc1=O` the same measures were above 100 µg/mL, 3.1 µg/mL (≈ 12.1 µM) and 1.6 µg/mL (≈ 6.27 µM).
With `C=C(C(=O)c1ccc(-c2ccccc2)cc1)n1cnc2ccccc2c1=O`, the values for the MIC in the experiment with Aspergillus fumigatus, in the experiment with Candida albicans [1] and against Trichophyton benhamiae were above 100 µg/mL, above 100 µg/mL and 25 µg/mL (≈ 70.9 µM), respectively.
Consider `COCC(C(=O)c1ccc(OC)cc1)n1cncn1` (stereo unspecified), for which the MIC in the experiment with Aspergillus fumigatus stood at 100 µg/mL (≈ 383 µM); against Candida albicans [1] it was 3.1 µg/mL (≈ 11.9 µM); with Trichophyton benhamiae, 3.1 µg/mL (≈ 11.9 µM).
As for `C=C(CN(C)C)C(=O)c1ccc(Cl)cc1`, the MIC against Aspergillus fumigatus amounted to 12.5 µg/mL (≈ 55.9 µM); against Candida albicans [1] it was 12.5 µg/mL (≈ 55.9 µM); in the experiment on Trichophyton benhamiae, 6.3 µg/mL (≈ 28.2 µM).
For the molecule `C=C(C(=O)c1ccc(Cl)cc1)n1c(=O)ccc2ccccc21`, the results for the MIC against Aspergillus fumigatus, in the experiment with Candida albicans [1] and against Trichophyton benhamiae were 1.6 µg/mL (≈ 5.17 µM), 3.1 µg/mL (≈ 10 µM) and 0.2 µg/mL (≈ 0.646 µM), respectively.
For `C=C(C(=O)c1ccc(Cl)cc1)n1cncn1` the same measures were 6.3 µg/mL (≈ 27 µM), 0.2 µg/mL (≈ 0.856 µM) and 1.6 µg/mL (≈ 6.85 µM).
For `C=C(C(=O)c1ccc(Cl)cc1Cl)n1ccccc1=O` the same measures were 25 µg/mL (≈ 85 µM), 0.8 µg/mL (≈ 2.72 µM) and 0.8 µg/mL (≈ 2.72 µM).
Regarding `C=C(C(=O)c1ccc(Cl)cc1)n1cc(C)ccc1=O`, the minimal inhibitory concentration (MIC) against Aspergillus fumigatus turned out to be 3.1 µg/mL (≈ 11.3 µM); against Candida albicans [1] it was 0.8 µg/mL (≈ 2.92 µM); against Trichophyton benhamiae it was 0.8 µg/mL (≈ 2.92 µM).
On to `C=C(C(C)=O)n1cncn1`, for which the figures for the minimal inhibitory concentration (MIC) in the experiment with Aspergillus fumigatus, against Candida albicans [1] and against Trichophyton benhamiae were 25 µg/mL (≈ 182 µM), 12.5 µg/mL (≈ 91.1 µM) and 3.1 µg/mL (≈ 22.6 µM), respectively.
Taken in the same sequence, the figures for `C=C(C(=O)c1ccc(C#N)cc1)n1cncn1` were 25 µg/mL (≈ 111 µM), 1.6 µg/mL (≈ 7.14 µM) and 6.3 µg/mL (≈ 28.1 µM).
On to `C=C(C(=O)C(C)(C)C)n1ccccc1=O`, for which the MIC with Aspergillus fumigatus was above 100 µg/mL; against Candida albicans [1] it was 50 µg/mL (≈ 244 µM); in the experiment with Trichophyton benhamiae, 6.3 µg/mL (≈ 30.7 µM).
